We go through five compounds from ChEMBL document CHEMBL3244143, “Synthesis and gastric antisecretory properties of an 8-aza-and a 10-oxa-8,12-secoprostaglandin” (1978).

Test [1] relates to Rattus norvegicus. The test can be described thus: Antisecretory activity in rat assessed as decrease in volume of gastric secretion at 1.5 mg/kg, sc immediately after surgery and again 2 hrs later measured after 4 hrs of pyloric ligation. The format is functional, Stomach. Details: scale not given: the % may be the effect or the level left. The note with it: route subcutaneous. The essentials: (§1)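 Pylorus-ligated rats under ether anesthesia via midline incision; 1.5 mg/kg sc given immediately after surgery and again 2.0 h later (total 3 mg/kg), diluted in phosphate buffer pH 7.4, 1 mL/kg. Six rats per compound plus vehicle control group. Killed 4 h after ligation; gastric volume measured, contents centrifuged 5000 rpm 10 min, supernatant titrated with 0.1 N NaOH to pH 7.0 (mequiv); % change vs control.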

The subject of test [2] is Rattus norvegicus. In words: Antisecretory activity in rat assessed as decrease in total acid at 1.5 mg/kg, sc immediately after surgery and again 2 hrs later measured after 4 hrs of pyloric ligation. The format is functional. Details: scale not given: the % may be the effect or the level left. The note with it: route subcutaneous. The method, boiled down:
as §1

Turning to `CCCCCC(O)/C=C/CCOC(=O)CCCCCCCC(=O)OC` (stereo not given), the Activity came out at 25% in the test on Rattus norvegicus [1] and 34% in the test on Rattus norvegicus [2].

For the compound `CCCCCC(O)/C=C/CCCC(=O)N(C)CCCCCCC(=O)OC` (stereo not given), the Activity is reported as 21% in the test with Rattus norvegicus [1] and 32% with Rattus norvegicus [2].

Take `CCCCCC(O)/C=C/CCCC(=O)N(C)CCCCCCC(=O)O` (stereo not given): the Activity in the test on Rattus norvegicus [1] and with Rattus norvegicus [2] was 25% in each case.

Turning to `CCCCC[C@H](O)/C=C/[C@H]1[C@H](O)CC(=O)[C@@H]1CCCCCCC(=O)O` [ALPROSTADIL], the Activity was 74% in the test on Rattus norvegicus [1] and 96% in the test with Rattus norvegicus [2].

With `CCCCC[C@H](O)/C=C/[C@@H]1[C@@H](C/C=C\CCCC(=O)O)[C@@H](O)C[C@H]1O` [DINOPROST], the results for the Activity with Rattus norvegicus [1] and in the test with Rattus norvegicus [2] were 37% and 42%, respectively.
